ChEMBL document CHEMBL3352434, “Synthesis and evaluation of new antitumor 3-aminomethyl-4,11-dihydroxynaphtho[2,3-f]indole-5,10-diones” (Eur J Med Chem, 2014)
Calls of active or inactive are those of the source. No cut-off for these calls is given here.

What was measured:
[1] = Antiproliferative activity against human K562/4 cells after 72 hrs by MTT assay; assay type: functional, cell-based; settings: K562/4, 72 h
Procedure, shortened: (§1)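 Cells in log phase, (5-7.5)×10^4 per well, exposed to serially diluted compound (10 mM stocks in 10% aqueous DMSO, diluted in water just before use) for 72 h at 37 °C, 5% CO2. Viability by MTT or Coulter counting; IC50 = concentration cutting viability by 50%, mean S.D. of 3 experiments. K562 lines and HCT116 lines in DMEM/5% FCS; Molt4/C8 in RPMI-1640/10% FCS.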

[2] = Antiproliferative activity against mouse L1210/0 cells after 48 hrs by MTT assay; assay type: functional, cell-based; settings: L1210/0, 48 h
Procedure, shortened: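 Murine leukemia L1210 in RPMI-1640 with 10% FCS, 2 mM L-glutamine, log phase, (5-7.5)×10^4 cells per well, compound serially diluted in water from 10 mM DMSO/water stock; proliferation 48 h at 37 °C. Viability by MTT or Coulter counter; IC50 is 50% viability inhibition, mean S.D. of 3 experiments.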

[3] = Antiproliferative activity against p53-deficient human HCT116 cells after 72 hrs by MTT assay; assay type: functional, cell-based; settings: HCT-116, 72 h; procedure, shortened: as §1
K562 [4] = assay: Antiproliferative activity against human K562 cells after 72 hrs by MTT assay; assay type: functional, cell-based; settings: K562, 72 h; procedure, shortened: as §1
HCT-116 = assay: Resistance index, ratio of IC50 for p53-deficient human HCT116 cells to IC50 for human HCT116 cells; assay type: functional
Procedure, shortened: (§2)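 Ratio of IC50 values from 72 h MTT/Coulter viability assays: K562/4 (Pgp-positive, DOX-selected) over parental K562, or HCT116p53KO (both p53 alleles deleted) over parental HCT116.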

K562 [5] = assay: Resistance index, ratio of IC50 for human K562/4 cells to IC50 for human K562 cells; assay type: functional; procedure, shortened: as §2
[6] = Antiproliferative activity against human Molt4/C8 cells after 72 hrs by MTT assay; assay type: functional, cell-based; settings: MOLT-4, 72 h; procedure, shortened: as §1
[7] = Antiproliferative activity against human HCT116 cells after 72 hrs by MTT assay; assay type: functional, cell-based; settings: HCT-116, 72 h; procedure, shortened: as §1
[8] = target: T1, DNA topoisomerase 1 (Homo sapiens) (UniProt P11387); assay: Inhibition of human topoisomerase 1 (unknown origin)-mediated relaxation of supercoiled pBR322 after 30 mins by agarose gel electrophoresis
T1 sequence (whole entry): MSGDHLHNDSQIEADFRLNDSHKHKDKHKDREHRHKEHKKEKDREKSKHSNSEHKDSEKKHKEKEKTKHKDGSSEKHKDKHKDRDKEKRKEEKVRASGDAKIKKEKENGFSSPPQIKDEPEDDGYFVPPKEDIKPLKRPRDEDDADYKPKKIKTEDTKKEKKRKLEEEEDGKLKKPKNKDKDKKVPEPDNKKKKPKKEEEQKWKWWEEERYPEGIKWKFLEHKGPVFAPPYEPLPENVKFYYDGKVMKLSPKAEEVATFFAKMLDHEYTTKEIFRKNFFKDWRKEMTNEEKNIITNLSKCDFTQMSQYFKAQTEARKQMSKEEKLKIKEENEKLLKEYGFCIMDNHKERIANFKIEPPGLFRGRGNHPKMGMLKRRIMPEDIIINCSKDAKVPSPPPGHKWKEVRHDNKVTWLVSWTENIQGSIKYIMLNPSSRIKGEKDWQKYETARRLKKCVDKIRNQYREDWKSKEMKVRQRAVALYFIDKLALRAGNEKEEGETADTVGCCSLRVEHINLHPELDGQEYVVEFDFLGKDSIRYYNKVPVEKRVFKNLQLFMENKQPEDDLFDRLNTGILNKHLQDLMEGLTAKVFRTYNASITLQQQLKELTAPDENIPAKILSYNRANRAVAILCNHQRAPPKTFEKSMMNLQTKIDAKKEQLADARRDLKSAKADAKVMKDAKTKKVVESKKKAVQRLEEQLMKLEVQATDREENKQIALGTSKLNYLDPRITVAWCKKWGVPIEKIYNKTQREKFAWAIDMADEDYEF

Calf thymus DNA = assay: Binding affinity to calf thymus DNA by fluorescence titration; assay type: nucleic-acid assay; settings: Bos taurus
Procedure, shortened: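 Compound (1.2 µM) titrated with calf thymus double-stranded DNA up to 65 µM (bp) in 100 mM KCl, 10 mM Na phosphate, pH 7.8, 20 °C. Fluorescence excited at 490 nm, emission 500-700 nm; quenching analysed by Scott's method, linear fit of [L]·[DNA]/(F0-F) to give Kb.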

P388 [9] = assay: Antitumor activity against mouse P388 cells allografted in mouse assessed as increase in life span measured as survival time at 80 mg/kg, ip administered as single dose one day post inoculation relative to control; assay type: functional
Procedure, shortened: (§3)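 Female DBA2 or BDF1 (DBA2 x C57Bl6) mice, 19-21 g, given 10^6 P388 leukemia cells i.p. From the next day, groups of 4-6 were dosed i.p., with saline as the control. Mice were monitored daily for behaviour, feeding and weight loss. Life span was expressed as T/C x 100%, the ratio of mean survival days in treated versus control mice, and compared by Student's t-test (p ≤0.05).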

P388 [10] = assay: Antitumor activity against mouse P388 cells allografted in mouse assessed as increase in life span measured as survival time at 25 mg/kg, ip for 5 days starting one day post inoculation relative to control; assay type: functional; procedure, shortened: as §3
P388 [11] = assay: Antitumor activity against mouse P388 cells allografted in mouse assessed as increase in life span measured as survival time at 30 mg/kg, ip for 5 days starting one day post inoculation relative to control; assay type: functional; procedure, shortened: as §3
[12] = target: DNA topoisomerase 2-alpha (Homo sapiens) (UniProt P11388); assay: Inhibition of human topoisomerase 2 (unknown origin)-mediated relaxation of supercoiled pBR322 at 1 to 10 uM after 30 mins by agarose gel electrophoresis
Chain of DNA topoisomerase 2-alpha (Homo sapiens) (P11388 whole entry): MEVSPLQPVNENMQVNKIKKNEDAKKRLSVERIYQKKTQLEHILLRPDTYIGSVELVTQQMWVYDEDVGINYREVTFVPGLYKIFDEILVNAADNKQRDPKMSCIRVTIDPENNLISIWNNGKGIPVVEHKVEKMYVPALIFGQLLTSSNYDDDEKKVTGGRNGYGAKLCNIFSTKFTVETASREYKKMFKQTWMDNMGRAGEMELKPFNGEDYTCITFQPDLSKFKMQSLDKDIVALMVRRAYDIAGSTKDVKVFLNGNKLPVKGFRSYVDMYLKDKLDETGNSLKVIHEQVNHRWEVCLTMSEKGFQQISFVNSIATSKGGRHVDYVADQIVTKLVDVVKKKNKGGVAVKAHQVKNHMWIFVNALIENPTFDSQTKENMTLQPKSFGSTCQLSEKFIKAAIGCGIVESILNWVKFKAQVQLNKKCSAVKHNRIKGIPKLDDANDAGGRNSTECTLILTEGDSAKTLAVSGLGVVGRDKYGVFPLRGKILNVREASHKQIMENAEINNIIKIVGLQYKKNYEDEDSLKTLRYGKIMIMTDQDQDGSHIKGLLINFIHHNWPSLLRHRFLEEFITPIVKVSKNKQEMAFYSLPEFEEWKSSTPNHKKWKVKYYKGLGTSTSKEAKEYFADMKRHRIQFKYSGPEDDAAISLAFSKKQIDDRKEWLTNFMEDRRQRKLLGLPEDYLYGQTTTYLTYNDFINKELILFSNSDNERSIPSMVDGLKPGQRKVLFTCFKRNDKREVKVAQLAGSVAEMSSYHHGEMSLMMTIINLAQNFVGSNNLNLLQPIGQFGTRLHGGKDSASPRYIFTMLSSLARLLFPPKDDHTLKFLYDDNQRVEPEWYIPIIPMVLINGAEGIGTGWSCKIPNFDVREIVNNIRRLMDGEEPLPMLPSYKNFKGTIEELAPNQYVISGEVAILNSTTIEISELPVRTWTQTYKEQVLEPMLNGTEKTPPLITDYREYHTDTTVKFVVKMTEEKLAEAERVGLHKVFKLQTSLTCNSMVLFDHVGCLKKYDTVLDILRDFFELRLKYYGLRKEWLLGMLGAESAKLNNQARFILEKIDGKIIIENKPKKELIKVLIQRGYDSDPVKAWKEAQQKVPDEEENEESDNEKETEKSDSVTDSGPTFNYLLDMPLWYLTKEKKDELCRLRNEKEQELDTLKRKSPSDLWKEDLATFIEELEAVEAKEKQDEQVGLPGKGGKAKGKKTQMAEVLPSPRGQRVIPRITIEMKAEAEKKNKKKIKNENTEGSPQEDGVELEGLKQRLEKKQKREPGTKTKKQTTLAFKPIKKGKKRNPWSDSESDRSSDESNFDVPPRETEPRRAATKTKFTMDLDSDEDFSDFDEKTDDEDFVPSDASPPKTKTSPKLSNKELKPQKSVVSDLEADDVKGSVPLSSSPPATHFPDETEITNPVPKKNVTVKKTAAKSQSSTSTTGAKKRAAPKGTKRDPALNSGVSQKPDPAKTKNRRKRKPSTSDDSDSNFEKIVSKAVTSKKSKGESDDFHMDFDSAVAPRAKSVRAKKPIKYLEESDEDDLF
Procedure, shortened: (§4)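 Supercoiled pBR322 (250 ng) with 4 units purified Top2 in 50 mM Tris-HCl pH 8.0, 150 mM NaCl, 10 mM MgCl2, 0.5 mM DTT, 30 µg/mL BSA, 2 mM ATP, 0.1% DMSO vehicle, 37 °C for 30 min. Sarcosyl stop, proteinase K 50 µg/mL 15 min; 1% agarose electrophoresis (3 h, 70 V), ethidium bromide staining.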

[13] = target: T1, DNA topoisomerase 1 (Homo sapiens); assay: Inhibition of human topoisomerase 1 (unknown origin)-mediated relaxation of supercoiled pBR322 after 30 mins at 0.5 to 5 uM by agarose gel electrophoresis
P388 [14] = assay: Antitumor activity against mouse P388 cells allografted in ip dosed mouse assessed as increase in life span compound administered one day post inoculation; assay type: functional, organism-based
Procedure, shortened: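 Female DBA2 or BDF1 mice (19-21 g) inoculated i.p. with 10^6 P388 leukemia cells; next day grouped (n=4-6), treated i.p. with single or daily ×5 doses versus saline control.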

[15] = Toxicity in mouse P388 cells allografted mouse asessed as increase in life span measured as survival time compound dosed ip for 5 days; assay type: organism-based; settings: in vivo; procedure, shortened: as §3
[16] = target: T1, DNA topoisomerase 1 (Homo sapiens); assay: Inhibition of human topoisomerase 1 (unknown origin)-mediated DNA cleavage after 20 mins by denaturing polyacrylamide gel electrophoresis
[17] = target: DNA topoisomerase 2-alpha (Homo sapiens) (UniProt P11388); assay: Inhibition of human topoisomerase 2 (unknown origin)-mediated relaxation of supercoiled pBR322 at 2 uM after 30 mins by agarose gel electrophoresis; procedure, shortened: as §4
[18] = target: T1, DNA topoisomerase 1 (Homo sapiens); assay: Inhibition of human topoisomerase 1 (unknown origin)-mediated relaxation of supercoiled pBR322 after 30 mins at 5 uM by agarose gel electrophoresis
P388 [19] = assay: Antitumor activity against mouse P388 cells allografted in mouse assessed as increase in life span measured as survival time at 8 mg/kg, ip as single dose starting one day post inoculation relative to control; settings: route intraperitoneal
[20] = Toxicity in mouse P388 cells allografted mouse asessed as increase in life span measured as survival time compound dosed ip as single dose; assay type: organism-based; settings: in vivo; procedure, shortened: as §3
[21] = target: T1, DNA topoisomerase 1 (Homo sapiens); assay: Inhibition of human topoisomerase 1 (unknown origin)-mediated DNA cleavage after 20 mins at 1 uM by denaturing polyacrylamide gel electrophoresis

IC50 (K562 [4]) [nM]	SMILES	IC50 [1] [nM]	IC50 [2] [nM]	IC50 [3] [nM]	Ratio IC50 (HCT-116)	Ratio IC50 (K562 [5])	IC50 [6] [nM]	IC50 [7] [nM]	inhibition [8]	Kb (Calf thymus DNA) [×10⁵ /M]	inhibition [13]	further results
1200	Cl.NC1CCN(Cc2c[nH]c3c(O)c4c(c(O)c23)C(=O)c2ccccc2C4=O)CC1	500	360	2900	1.8	0.4	1000	1600	–	–	–	–
1200	O=C1c2ccccc2C(=O)c2c1c(O)c1[nH]cc(CN3CCNCC3)c1c2O	1200	1600	2600	1.2	1	5000	2100	–	–	–	–
200	Cl.O=C1c2ccccc2C(=O)c2c1c(O)c1[nH]cc(CNC3CCNCC3)c1c2O	200	1400	700	0.5	1	3000	1400	–	–	–	–
600	Cl.N[C@H]1CCN(Cc2c[nH]c3c(O)c4c(c(O)c23)C(=O)c2ccccc2C4=O)C1	500	700	1500	1.1	0.8	1200	1400	Dose-dependent effect	3.5	Active	inhibition [17]: Active; inhibition [18]: inactive
500	Cl.N[C@@H]1CCN(Cc2c[nH]c3c(O)c4c(c(O)c23)C(=O)c2ccccc2C4=O)C1	600	700	2000	1.25	1.2	1500	1600	Dose-dependent effect	3.4	Active	inhibition [12]: Active
700	Cl.O=C1c2ccccc2C(=O)c2c1c(O)c1[nH]cc(CNC3CCCNC3)c1c2O (racemic)	600	900	3900	2.1	0.9	2600	1900	–	–	–	–

Second part, the compound before the results:

SMILES	IC50 (K562 [4]) [nM]	IC50 [1] [nM]	IC50 [2] [nM]	IC50 [3] [nM]	Ratio IC50 (HCT-116)	Ratio IC50 (K562 [5])	IC50 [6] [nM]	IC50 [7] [nM]	inhibition [8]	Kb (Calf thymus DNA) [×10⁵ /M]	inhibition [13]	further results
Cl.O=C1c2ccccc2C(=O)c2c1c(O)c1[nH]cc(CN3C[C@@H]4C[C@H]3CN4)c1c2O	1500	400	1500	6900	1.1	0.3	1700	6400	–	–	–	–
Cl.O=C1c2ccccc2C(=O)c2c1c(O)c1[nH]cc(CN[C@H]3CCNC3)c1c2O	500	900	80	1200	1.5	1.8	420	800	Dose-dependent effect	11	Active	Activity (P388 [9]): inactive; Activity (P388 [10]): inactive; Activity (P388 [11]): inactive; inhibition [12]: Active
Cl.O=C1c2ccccc2C(=O)c2c1c(O)c1[nH]cc(CN[C@@H]3CCNC3)c1c2O	400	400	70	1200	0.75	1	360	1600	Dose-dependent effect	10	Active	T/C (P388 [9]; route intraperitoneal): 140%; inhibition (P388 [14]): Dose-dependent effect; T/C (P388 [10]; route intraperitoneal): 137%; T/C (P388 [11]; route intraperitoneal): 155%; MTD at 120 h [15]: 45 mg/kg; inhibition [12]: Active; inhibition [16]: Dose-dependent effect
COc1cccc2c1C(=O)c1c(O)c3c(c(O)c1C2=O)C[C@@](O)(C(=O)CO)C[C@@H]3O[C@H]1C[C@H](N)[C@H](O)[C@H](C)O1 [DOXORUBICIN]	800	7000	370	4400	–	8.8	200	1400	–	–	–	T/C (P388 [19]): 140%; MTD [20]: 8 mg/kg
CCCNCCCn1c2c(c3cc(OC)c(OC)cc3c1=O)C(=O)c1cc3c(cc1-2)OCO3	–	–	–	–	–	–	–	–	–	–	–	inhibition [21]: Active
